Reference: PMC10670441 (ACS chemical neuroscience, 2023)

Legend:
[1] = target: human serotonin transporter (hSERT) (Homo sapiens, UniProt P31645); experiment: Inhibition of APP+ uptake in hSERT-expressing HEK293 cells; assay type: cell-based; conditions: inhibition of APP+ (5 μM) uptake
Outline: (§1)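 Flp-In T-REx HEK293 lines stably carrying hDAT or hSERT, DsRED-transfected, doxycycline-induced (1μg/mL) for three days. Under perfusion in pH 7.3 HEPES-glucose buffer: 10 s buffer, 40 s compound, 30 s APP⁺ (3 μM hDAT; 5 μM hSERT) plus compound. Imaging at ex 460/em 535/50 nm. End-point fluorescence averaged over 30–60 cells per well, one concentration per well, normalised to compound-free wells (≥4 wells/concentration). Dose-response inhibition fit gives IC50.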

[2] = target: human dopamine transporter (hDAT) (Homo sapiens, UniProt Q01959); experiment: Inhibition of APP+ uptake in hDAT-expressing HEK293 cells; assay type: cell-based; conditions: for DAT Selectivity: SERT IC50 value ÷ DAT IC50 value; for IC50: hDAT, inhibition of APP+ (3 μM) uptake
human dopamine transporter (hDAT), sequence (Q01959 whole entry): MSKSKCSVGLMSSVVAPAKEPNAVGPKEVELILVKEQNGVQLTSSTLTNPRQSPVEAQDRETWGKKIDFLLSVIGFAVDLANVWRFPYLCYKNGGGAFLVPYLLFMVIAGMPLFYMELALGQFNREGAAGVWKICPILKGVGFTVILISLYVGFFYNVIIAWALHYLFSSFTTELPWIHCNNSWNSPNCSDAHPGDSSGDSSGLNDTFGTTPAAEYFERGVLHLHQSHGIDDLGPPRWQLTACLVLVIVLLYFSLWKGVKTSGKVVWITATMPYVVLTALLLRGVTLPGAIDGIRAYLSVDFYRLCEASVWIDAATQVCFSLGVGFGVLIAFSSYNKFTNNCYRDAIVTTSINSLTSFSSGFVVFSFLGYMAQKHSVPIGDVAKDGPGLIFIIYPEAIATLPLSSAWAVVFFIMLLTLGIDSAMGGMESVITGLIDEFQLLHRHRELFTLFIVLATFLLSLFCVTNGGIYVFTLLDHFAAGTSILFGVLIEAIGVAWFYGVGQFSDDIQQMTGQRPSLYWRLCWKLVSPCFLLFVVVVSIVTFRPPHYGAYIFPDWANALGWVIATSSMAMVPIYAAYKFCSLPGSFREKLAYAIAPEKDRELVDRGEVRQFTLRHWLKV
Outline: as §1

DAT [3] = conditions: cited from earlier work; for EC50: DAT releasing agent
DAT [4] = conditions: binding at DAT; cited from earlier work

human serotonin transporter (hSERT), sequence (P31645 whole entry, the tested form may be a part): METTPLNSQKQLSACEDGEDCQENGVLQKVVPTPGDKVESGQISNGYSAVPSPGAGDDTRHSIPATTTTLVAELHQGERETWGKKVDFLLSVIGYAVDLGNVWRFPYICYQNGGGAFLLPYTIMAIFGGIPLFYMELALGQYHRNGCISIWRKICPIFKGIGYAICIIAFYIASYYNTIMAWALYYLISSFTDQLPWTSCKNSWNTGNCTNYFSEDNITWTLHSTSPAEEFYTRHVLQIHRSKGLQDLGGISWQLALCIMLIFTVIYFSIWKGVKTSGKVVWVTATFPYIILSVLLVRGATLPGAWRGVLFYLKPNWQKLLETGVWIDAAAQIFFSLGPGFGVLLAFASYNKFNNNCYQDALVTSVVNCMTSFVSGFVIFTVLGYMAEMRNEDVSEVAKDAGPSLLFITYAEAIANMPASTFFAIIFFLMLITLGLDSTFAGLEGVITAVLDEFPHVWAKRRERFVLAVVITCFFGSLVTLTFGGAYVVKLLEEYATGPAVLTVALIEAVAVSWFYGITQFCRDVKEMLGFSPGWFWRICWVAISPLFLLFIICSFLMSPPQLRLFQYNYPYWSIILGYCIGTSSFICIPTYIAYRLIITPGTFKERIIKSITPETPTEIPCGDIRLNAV

CCCCC(C(=O)c1ccc(OC)cc1)N1CCCC1.Cl (stereo not drawn) [4-OCH3 α-PHP (5), 1-(4-Methoxyphenyl)-2-(pyrrolidin-1-yl)hexanone Hydrochloride]
IC50 [1]: 15200 nM | DAT Selectivity [2]: 200 fold | IC50 [2]: 75 nM

CCCCC(C(=O)c1ccc(Br)cc1)N1CCCC1.Cl (stereo not drawn) [4-Br α-PHP (8), 1-(4-Bromophenyl)-2-(pyrrolidin-1-yl)hexanone Hydrochloride]
IC50 [1]: 3610 nM | DAT Selectivity [2]: 28 fold | IC50 [2]: 127 nM

CNC(C)C(=O)c1ccc(C(F)(F)F)cc1 (centres unmarked) [4-CF3 10, 4-CF3 methcathinone]
EC50 (DAT [3]): 2710 nM

CCCC(C(=O)c1ccc(C(F)(F)F)cc1)N1CCCC1 (centres unmarked) [4-CF3 analogue of 2]
fold lower affinity at DAT than 2 (DAT [4]): > 300 fold

CNC(C)C(=O)c1ccc(OC)cc1 (centres unmarked) [4-OCH3 10]
fold lower potency as a releasing agent than its parent, 10 (DAT [3]; DAT release): 40 fold | SERT versus DAT selectivity (DAT [3]; releasing agent): 4 fold

CCCCC(C(=O)c1ccc(C)cc1)N1CCCC1.Cl (stereo not drawn) [4-CH3 α-PHP (4), 1-(4-Methylphenyl)-2-pyrrolidin-1-yl)hexanone Hydrochloride]
IC50 [1]: 10200 nM | IC50 [2]: 124 nM

CCCCC(C(=O)c1ccc(Cl)cc1)N1CCCC1.Cl (stereo not drawn) [4-Cl α-PHP (7), 1-(4-Chlorophenyl)-2-(pyrrolidin-1-yl)hexanone Hydrochloride]
IC50 [1]: 10100 nM | DAT Selectivity [2]: 55 fold | IC50 [2]: 184 nM

CCCCC(C(=O)c1ccc(CC)cc1)N1CCCC1.Cl (stereo not drawn) [4-CH2CH3 α-PHP (6), 1-(4-Ethylphenyl)-2-(pyrrolidin-1-yl)hexanone Hydrochloride]
IC50 [1]: 9830 nM | DAT Selectivity [2]: 40 fold | IC50 [2]: 247 nM

CCCCC(C(=O)c1ccc(C)cc1)N1CCCC1.Cl (stereo not drawn) [4-CH3 α-PHP (4)]
DAT Selectivity [2]: 83 fold

CCCCC(C(=O)c1ccccc1)N1CCCC1 (stereo not drawn) [α-PHP (1), 1-phenyl-2-(pyrrolidin-1-yl)hexanone]
IC50 [1]: > 30000 nM | DAT Selectivity [2]: >300 fold | IC50 [2]: 97 nM

CCCCC(C(=O)c1ccc(C(F)(F)F)cc1)N1CCCC1.Cl (stereo not drawn) [4-CF3 α-PHP (9), 1-(4-Trifluoromethylphenyl)-2-pyrrolidin-1-yl)hexanone Hydrochloride]
IC50 [1]: 5790 nM | IC50 [2]: 7500 nM

CNC(C)C(=O)c1ccccc1 (centres unmarked) [Compound 10, methcathinone]
EC50 (DAT [3]): 13.5 nM

CCCCC(C(=O)c1ccc(C(F)(F)F)cc1)N1CCCC1.Cl (stereo not drawn) [4-CF3 α-PHP (9)]
DAT Selectivity [2]: 0.8 fold
